Test results reported in the array DNA melting data of Ke et al. (doi:10.1101/2024.01.08.574731).

Tests used:
[1] = melting temperature; fluorescence melt of hairpins on a sequencing array, two-state fit, raised by 9.35 °C to match UV melts; conditions: sodium 0.088 M
Outline: (§1)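 Bootstrapped two-state fits yielded melting temperature and folding enthalpy for library hairpins. Cy3 fluorescence, with annealed Cy3 and quencher oligos, was imaged on a sequenced MiSeq flow cell in 50 mM Na-HEPES pH 8.0, 25 mM NaCl in 2.5 °C steps up to 60 °C, and normalised to pre-quench Cy3 and to control constructs. Four replicates were combined by inverse variance, and fitted temperatures were raised by 9.35 °C to match UV melts.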

[2] = folding enthalpy; higher = less favourable; fluorescence melt of hairpins on a sequencing array, two-state fit; conditions: sodium 0.088 M
Outline: as §1

GAGACCGAAAGGTAACTC ((((((....)))..)))
Tm [1]: 39.7 °C | folding enthalpy [2]: -12.3 kcal/mol

GAGACCGAAAGGTACCTC ((((((....)))..)))
Tm [1]: 30.7 °C | folding enthalpy [2]: -11.9 kcal/mol

GAGACCGAAAGGTATCTC ((((((....)))..)))
Tm [1]: 53 °C | folding enthalpy [2]: -24 kcal/mol

GAGACCGAAAGGTGCTC ((((((....))).)))
Tm [1]: 46.9 °C | folding enthalpy [2]: -21.4 kcal/mol

GAGACCGAAAGGTTCCTC ((((((....)))..)))
Tm [1]: 32 °C | folding enthalpy [2]: -12.4 kcal/mol

GAGACCGAAAGGTTGCTC ((((((....)))..)))
Tm [1]: 36.2 °C | folding enthalpy [2]: -14.1 kcal/mol

GAGACCGAAAGGTTTCTC ((((((....)))..)))
Tm [1]: 50.6 °C | folding enthalpy [2]: -22.5 kcal/mol

GAGACCGGAAACGATCTC ((((.((....)).))))
Tm [1]: 42 °C | folding enthalpy [2]: -31.9 kcal/mol

GAGACGCCGAAAGGCCTC (((..(((....))))))
Tm [1]: 30.6 °C | folding enthalpy [2]: -8.48 kcal/mol

GAGACGGCGAAAGCCCTC (((..(((....))))))
Tm [1]: 34.5 °C | folding enthalpy [2]: -6.29 kcal/mol

GAGACTGGAAACGGTCTC (((((.(....).)))))
Tm [1]: 49.9 °C | folding enthalpy [2]: -46 kcal/mol

GAGAGACGAAAGTCCTC (((.(((....))))))
Tm [1]: 46.9 °C | folding enthalpy [2]: -17.9 kcal/mol

GAGAGAGGAAACTCCCTC (((.(((....))).)))
Tm [1]: 28.6 °C | folding enthalpy [2]: -22.1 kcal/mol

GAGAGCCGAAAGGCGCTC (((.(((....))).)))
Tm [1]: 67.8 °C | folding enthalpy [2]: -22.9 kcal/mol

GAGAGCGAAAGCTAGCTC ((((((....)))..)))
Tm [1]: 36.6 °C | folding enthalpy [2]: -13.8 kcal/mol

GAGAGCGAAAGCTATCTC ((((((....)))..)))
Tm [1]: 51.2 °C | folding enthalpy [2]: -22.4 kcal/mol

GAGAGCGAAAGCTGTCTC ((((((....)))..)))
Tm [1]: 51.1 °C | folding enthalpy [2]: -20.3 kcal/mol

GAGAGCGAAAGCTTTCTC ((((((....)))..)))
Tm [1]: 46.6 °C | folding enthalpy [2]: -21.4 kcal/mol

GAGAGGAAACTCTC (((((....)))))
Tm [1]: 44.6 °C | folding enthalpy [2]: -23.4 kcal/mol

GAGAGGGGAAACCCTTTC ((.((((....)))).))
Tm [1]: 36.4 °C | folding enthalpy [2]: -16.8 kcal/mol

GAGAGTGGAAACACTTTC ((.((((....)))).))
Tm [1]: 37.6 °C | folding enthalpy [2]: -19.4 kcal/mol

GAGATAGGAAACCATCTC (((((.(....).)))))
Tm [1]: 34.1 °C | folding enthalpy [2]: -23.5 kcal/mol

GAGATCCGAAAGGAACTC (((.(((....))).)))
Tm [1]: 50.2 °C | folding enthalpy [2]: -32.2 kcal/mol

GAGATCGGAAACGATTTC ((.((((....)))).))
Tm [1]: 42.3 °C | folding enthalpy [2]: -26.8 kcal/mol

GAGATCGGAAACGGTCTC ((((.((....)).))))
Tm [1]: 51.3 °C | folding enthalpy [2]: -44.5 kcal/mol

GAGATGGGAAACCATCCC (.(((((....))))).)
Tm [1]: 38.7 °C | folding enthalpy [2]: -13.1 kcal/mol

GAGATTGGAAACAATCCC (.(((((....))))).)
Tm [1]: 34 °C | folding enthalpy [2]: -19.6 kcal/mol

GAGATTGGAAACAATCTC (((((((....)))))))
Tm [1]: 56.4 °C | folding enthalpy [2]: -42.2 kcal/mol

GAGCAAGGAAACCTGCTC (((((.(....).)))))
Tm [1]: 48.5 °C | folding enthalpy [2]: -27.6 kcal/mol

GAGCACGAAAGTGAACTC ((((((....)))..)))
Tm [1]: 42.9 °C | folding enthalpy [2]: -20.2 kcal/mol

GAGCACGAAAGTGATCTC ((((((....)))..)))
Tm [1]: 57.1 °C | folding enthalpy [2]: -23.7 kcal/mol

GAGCACGGAAACGTGCCC (.(((((....))))).)
Tm [1]: 53.6 °C | folding enthalpy [2]: -6.99 kcal/mol

GAGCAGGGAAACCTGCCC (.(((((....))))).)
Tm [1]: 42.1 °C | folding enthalpy [2]: -12.8 kcal/mol

GAGCATGGAAACATACTC (((.(((....))).)))
Tm [1]: 35.6 °C | folding enthalpy [2]: -26.1 kcal/mol

GAGCCACGAAAGTGCCTC (((.(((....))).)))
Tm [1]: 42.1 °C | folding enthalpy [2]: -16.9 kcal/mol

GAGCCAGGAAACTAGCTC ((((.((....)).))))
Tm [1]: 37.4 °C | folding enthalpy [2]: -26.2 kcal/mol

GAGCCCACGAAAGTGCTC (((..(((....))))))
Tm [1]: 35.8 °C | folding enthalpy [2]: -16 kcal/mol

GAGCCCCGAAAGGGTCTC (((.(((....))).)))
Tm [1]: 57.1 °C | folding enthalpy [2]: -32.9 kcal/mol

GAGCCCGAAAGGGATCTC ((((((....)))..)))
Tm [1]: 69 °C | folding enthalpy [2]: -24.6 kcal/mol

GAGCCCGAAAGGGCACTC ((((((....)))..)))
Tm [1]: 62.2 °C | folding enthalpy [2]: -11 kcal/mol

GAGCCCGAAAGGGTACTC ((((((....)))..)))
Tm [1]: 43.1 °C | folding enthalpy [2]: -13.1 kcal/mol

GAGCCCGAAAGGGTCCTC ((((((....)))..)))
Tm [1]: 42.5 °C | folding enthalpy [2]: -13.2 kcal/mol

GAGCCCGAAAGGGTCTC ((((((....))).)))
Tm [1]: 59 °C | folding enthalpy [2]: -23.8 kcal/mol

GAGCCCGGAAACGAGCTC ((((.((....)).))))
Tm [1]: 50.2 °C | folding enthalpy [2]: -35.8 kcal/mol

GAGCCGGGAAACTGGCTC (((((.(....).)))))
Tm [1]: 63.3 °C | folding enthalpy [2]: -36.2 kcal/mol

GAGCCTCCGAAAGGACTC (((..(((....))))))
Tm [1]: 31.9 °C | folding enthalpy [2]: -11.8 kcal/mol

GAGCGAGGAAACTCGCCC (.(((((....))))).)
Tm [1]: 53.6 °C | folding enthalpy [2]: -7.21 kcal/mol

GAGCGAGGAAACTCGTTC ((.((((....)))).))
Tm [1]: 48.8 °C | folding enthalpy [2]: -27 kcal/mol

GAGCGAGGAAACTTGCTC ((((.((....)).))))
Tm [1]: 52.2 °C | folding enthalpy [2]: -25.1 kcal/mol

GAGCGCACGAAAGTGCTC (((..(((....))))))
Tm [1]: 38.1 °C | folding enthalpy [2]: -8.27 kcal/mol

GAGCGCCGAAAGGCCCTC (((.(((....))).)))
Tm [1]: 47.6 °C | folding enthalpy [2]: -15.4 kcal/mol

GAGCGCGAAAGCGACTC ((((((....))).)))
Tm [1]: 60.3 °C | folding enthalpy [2]: -16.9 kcal/mol

GAGCGCGAAAGCGGGCTC ((((((....)))..)))
Tm [1]: 67.9 °C | folding enthalpy [2]: -16.2 kcal/mol

GAGCGCGAAAGCGTGCTC ((((((....)))..)))
Tm [1]: 56.4 °C | folding enthalpy [2]: -17.1 kcal/mol

GAGCGCGGAAACGCACCC (.(.(((....))).).)
Tm [1]: 31.7 °C | folding enthalpy [2]: -7.47 kcal/mol

GAGCGGGGAAACCCACTC (((.(((....))).)))
Tm [1]: 46.2 °C | folding enthalpy [2]: -28.4 kcal/mol

GAGCGGGGAAACCCGTTC ((.((((....)))).))
Tm [1]: 53 °C | folding enthalpy [2]: -20.1 kcal/mol

GAGCGTACGAAAGTACTC (((..(((....))))))
Tm [1]: 27 °C | folding enthalpy [2]: -13.4 kcal/mol

GAGCGTGGAAACGTGCTC ((((..(....)..))))
Tm [1]: 47.6 °C | folding enthalpy [2]: -19.3 kcal/mol

GAGCTACGAAAGTACCTC (((.(((....))).)))
Tm [1]: 30.6 °C | folding enthalpy [2]: -19 kcal/mol

GAGCTAGGAAACTAGCTC (((((((....)))))))
Tm [1]: 62.4 °C | folding enthalpy [2]: -37.9 kcal/mol

GAGCTCCGAAAGGAACTC (((.(((....))).)))
Tm [1]: 50.6 °C | folding enthalpy [2]: -27.5 kcal/mol

GAGCTCCGAAAGGACCTC (((.(((....))).)))
Tm [1]: 38.1 °C | folding enthalpy [2]: -20.2 kcal/mol

GAGCTCGGAAACGGGTTC ((.(.((....)).).))
Tm [1]: 42.3 °C | folding enthalpy [2]: -14.2 kcal/mol

GAGCTGGAAACAGCTC ((((((....))))))
Tm [1]: 67.6 °C | folding enthalpy [2]: -26 kcal/mol

GAGCTTGGAAACAGGCTC ((((.((....)).))))
Tm [1]: 49.3 °C | folding enthalpy [2]: -45 kcal/mol

GAGCTTGGAAACGAGCTC (((((.(....).)))))
Tm [1]: 53.4 °C | folding enthalpy [2]: -45.1 kcal/mol

GAGGAAGCGAAAGCTCTC (((..(((....))))))
Tm [1]: 35.4 °C | folding enthalpy [2]: -13.7 kcal/mol
